In article PMC5561660 (Organic & biomolecular chemistry, 2017):
Like-named read-outs stand apart in the source and are kept apart here. Each block holds one molecule with its values, some of them ahead of it.

How the values were obtained:
[1] = target: T1, human VAChT (Homo sapiens, UniProt Q16572); experiment: VAChT competitive binding, displacement of
T1 sequence (Q16572 1-532): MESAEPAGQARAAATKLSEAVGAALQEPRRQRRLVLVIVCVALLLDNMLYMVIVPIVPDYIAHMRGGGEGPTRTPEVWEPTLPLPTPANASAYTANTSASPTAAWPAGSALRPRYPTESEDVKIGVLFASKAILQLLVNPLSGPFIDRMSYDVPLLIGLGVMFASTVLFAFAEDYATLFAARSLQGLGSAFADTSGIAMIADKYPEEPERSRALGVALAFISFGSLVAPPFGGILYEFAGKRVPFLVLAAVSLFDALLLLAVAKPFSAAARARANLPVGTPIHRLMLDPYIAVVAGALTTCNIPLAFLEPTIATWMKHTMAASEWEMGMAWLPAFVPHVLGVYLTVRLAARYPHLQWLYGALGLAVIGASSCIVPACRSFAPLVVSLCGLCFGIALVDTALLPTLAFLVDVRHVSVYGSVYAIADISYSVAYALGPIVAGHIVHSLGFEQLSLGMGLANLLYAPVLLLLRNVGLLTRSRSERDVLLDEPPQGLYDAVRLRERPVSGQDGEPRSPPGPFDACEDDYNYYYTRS
Method in brief: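 Postnuclear supernatant (200 µg) from PC12A123.7 cells expressing human VAChT, incubated with (−)-[3H]vesamicol and test compound (0.1–10,000 nM, 10-fold steps) in 110 mM potassium tartrate, 20 mM HEPES pH 7.4, 1 mM DTT, 0.02% sodium azide, 22 °C, 24 h. Duplicate filtration on PEI-coated GF/F filters, buffer washes, scintillation counting. Ki from rectangular hyperbola fit of averaged data; ≥2 independent assays.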

[2] = target: T2, σ2 receptor (Rattus norvegicus, UniProt Q5U3Y7); details: read-out: Ki σ2, mean ± SEM, cited from earlier work
T2 sequence (Q5U3Y7 1-176): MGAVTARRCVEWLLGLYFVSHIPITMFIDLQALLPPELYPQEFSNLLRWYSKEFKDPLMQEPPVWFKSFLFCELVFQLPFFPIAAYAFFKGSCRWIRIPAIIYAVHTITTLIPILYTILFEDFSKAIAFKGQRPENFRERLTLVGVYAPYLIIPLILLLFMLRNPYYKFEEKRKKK

[3] = system: σ2 receptor; details: selectivity ratio, cited from earlier work
[4] = target: σ1 receptor (Cavia porcellus, UniProt Q60492); details: read-out: Ki σ1, mean ± SEM, cited from earlier work
[5] = system: σ1 receptor; details: selectivity ratio, cited from earlier work
[6] = target: T1, human VAChT; details: read-out: Ki VAChT, mean ± SEM, cited from earlier work

Sequence of σ1 receptor (Cavia porcellus, UniProt Q60492) (Q60492 whole entry): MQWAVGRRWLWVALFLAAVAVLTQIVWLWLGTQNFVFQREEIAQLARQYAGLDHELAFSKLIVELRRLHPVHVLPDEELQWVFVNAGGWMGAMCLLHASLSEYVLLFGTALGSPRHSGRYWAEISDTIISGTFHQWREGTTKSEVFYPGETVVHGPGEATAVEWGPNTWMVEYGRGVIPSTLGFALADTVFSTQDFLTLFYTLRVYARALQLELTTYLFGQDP

Ki [1]: 2.68 ± 0.23 nM
SMILES: O=C(c1ccc(NCCF)cc1)C1CCN(C2Cc3ccccc3CC2O)CC1 (racemic) [(±)-7, (4-((2-Fluoroethyl)amino)phenyl)(1-(3-hydroxy-1,2,3,4-tetrahydronaphthalen-2-yl)piperidin-4-yl)methanone]

SMILES: O=C(c1ccc(OCCF)nc1)C1CCN(C2Cc3ccccc3CC2O)CC1 (racemic) [(±)-6, (6-(2-fluoroethoxy)pyridin-3-yl)(1-(3-hydroxy-1,2,3,4-tetrahydronaphthalen-2-yl)piperidin-4-yl)methanone]
Ki ([2]; ref [23]): 1890 ± 240 nM
σ2/VAChT ([3]; ref [23]): 1086
Ki ([4]; ref [23]): 13.2 ± 0.2 nM
σ1/VAChT ([5]; ref [23]): 8
Ki ([6]; ref [23]): 1.74 ± 0.32 nM

SMILES: O=C(c1ccc(OCCF)cc1)C1CCN(C2Cc3ccccc3CC2O)CC1 (racemic) [(±)-5, (4-(2-fluoroethoxy)phenyl)(1-(3-hydroxy-1,2,3,4-tetrahydronaphthalen-2-yl)piperidin-4-yl)methanone]
Ki ([2]; ref [20]): 1860 ± 140 nM
σ2/VAChT ([3]; ref [20]): 49
Ki ([4]; ref [20]): 2120 ± 50 nM
σ1/VAChT ([5]; ref [20]): 56
Ki ([6]; ref [20]): 38 ± 3.8 nM
